# Data reported in ChEMBL document CHEMBL1157192, “No carrier added synthesis of O-(2'-[18F]fluoroethyl)-L-tyrosine via a novel type of chiral enantiomerically pure precursor, NiII complex of a (S)-tyrosine Schiff base” (Bioorg Med Chem, 2008).
# Columns and labels:
# Conditions in all cases: in vivo
# [1] = tested on: Heart; test: Biodistribution in heart of Wistar rat bearing turpentine-induced aseptic abscess at 150-180 uCi after 40 mins; assay type: ADME, organism-based
# How it was run: (§1)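 Male Wistar rats (150–200 g) received 150–180 μCi ([…]) [18F]FET in 0.3 mL isotonic solution via the jugular vein. They were killed at 40 min. Organs were dissected, blotted of blood, weighed and gamma-counted, and values are given as %ID/g, with five rats per time point. Glioma35 homografts grew for 14 days after subcutaneous or intramuscular injection into the right hind limb. Abscesses were raised by turpentine oil (10 μL) into the right hind-limb muscle 24 h before the experiment.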
# [2] = tested on: Blood; test: Biodistribution in blood of Wistar rat bearing glioma35 rat tumor at 150-180 uCi after 40 mins; assay type: ADME, organism-based; how it was run: as §1
# [3] = tested on: Blood; test: Biodistribution in blood of Wistar rat bearing turpentine-induced aseptic abscess at 150-180 uCi after 40 mins; assay type: ADME, organism-based; how it was run: as §1
# [4] = tested on: Liver; test: Biodistribution in liver of Wistar rat bearing turpentine-induced aseptic abscess at 150-180 uCi after 40 mins; assay type: ADME, organism-based; how it was run: as §1
# [5] = Biodistribution in tumor of Wistar rat bearing glioma35 rat tumor at 150-180 uCi after 40 mins; assay type: ADME, organism-based, Neoplasm; how it was run: as §1
# [6] = Biodistribution in urinary bladder of Wistar rat bearing turpentine-induced aseptic abscess at 150-180 uCi after 40 mins; assay type: ADME, organism-based; how it was run: as §1
# [7] = tested on: Heart; test: Biodistribution in heart of Wistar rat bearing glioma35 rat tumor at 150-180 uCi after 40 mins; assay type: ADME, organism-based; how it was run: as §1
# [8] = Biodistribution in abscess of Wistar rat bearing turpentine-induced aseptic abscess at 150-180 uCi after 40 mins; assay type: ADME, organism-based; how it was run: as §1
# [9] = tested on: Brain; test: Biodistribution in brain of Wistar rat bearing turpentine-induced aseptic abscess at 150-180 uCi after 40 mins; assay type: ADME, organism-based; how it was run: as §1
# [10] = Biodistribution in urinary bladder of Wistar rat bearing glioma35 rat tumor at 150-180 uCi after 40 mins; assay type: ADME, organism-based; how it was run: as §1
# [11] = tested on: Liver; test: Biodistribution in liver of Wistar rat bearing glioma35 rat tumor at 150-180 uCi after 40 mins; assay type: ADME, organism-based; how it was run: as §1
# [12] = tested on: Muscle tissue; test: Biodistribution in muscle of Wistar rat bearing turpentine-induced aseptic abscess at 150-180 uCi after 40 mins; assay type: ADME, organism-based; how it was run: as §1
# [13] = tested on: Kidney; test: Biodistribution in kidney of Wistar rat bearing glioma35 rat tumor at 150-180 uCi after 40 mins; assay type: ADME, organism-based; how it was run: as §1
# [14] = tested on: Brain; test: Biodistribution in brain of Wistar rat bearing glioma35 rat tumor at 150-180 uCi after 40 mins; assay type: ADME, organism-based; how it was run: as §1
# [15] = tested on: Muscle tissue; test: Biodistribution in muscle of Wistar rat bearing glioma35 rat tumor at 150-180 uCi after 40 mins; assay type: ADME, organism-based; how it was run: as §1
# [16] = tested on: Kidney; test: Biodistribution in kidney of Wistar rat bearing turpentine-induced aseptic abscess at 150-180 uCi after 40 mins; assay type: ADME, organism-based; how it was run: as §1
smiles,measurement,setting,value
N[C@@H](Cc1ccc(OCC[18F])cc1)C(=O)O [FLORETYROSINE F18],Drug uptake,[1],1.47 % ID/g
same,Drug uptake,[2],1.24 % ID/g
same,Drug uptake,[3],1.45 % ID/g
same,Drug uptake,[4],1.24 % ID/g
same,Drug uptake,[5],2.53 % ID/g
same,Drug uptake,[6],3.94 % ID/g
same,Drug uptake,[7],0.98 % ID/g
same,Drug uptake,[8],1.75 % ID/g
same,Drug uptake,[9],1 % ID/g
same,Drug uptake,[10],2.51 % ID/g
same,Drug uptake,[11],1.03 % ID/g
same,Drug uptake,[12],1.32 % ID/g
same,Drug uptake,[13],0.86 % ID/g
same,Drug uptake,[14],0.54 % ID/g
same,Drug uptake,[15],0.84 % ID/g
same,Drug uptake,[16],1.58 % ID/g
